aDG glyco up: activators of alpha-DG glycosylation, primary screen, uHTS, Pro5-aDG cells, AlphaScreen; alpha-DG glycosylation AlphaScreen (IIH6); 0% Pro5, 100% B10-LARGE cell signal; activation, % at 10 µM; hit rate 0.22% among 360,000; AID 624168, 2012;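 active means activation of at least 8% versus controls, or a plate z-score of at least 8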;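 further: Pro5 are CHO cells carrying HIG-tagged alpha-DG that lacks glycosylation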
Tn7 DDE FP: inhibitors of Tn7 peptide binding to fibrin DD(E), primary screen, biochemical, fluorescence polarization, human fibrin, Tn7 probe; FP displacement of FITC-Tn7 peptide from fibrin DD(E); 0% = median of compound wells per plate; inhibition, % at 8.3 µM; hit rate 0.13% among 370,000; AID 720508, 2013;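 active means inhibition above the mean of compounds falling within the control limits plus 3 SD of them, cut at about 14% in these data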;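 further: 0% = plate median of compound wells and 100% = 10 µM Aha-Tn7 peptide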
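Assay system: human fibrin DD(E). Input: DD(E) 2 µM final. Medium: Tris buffer with calcium and detergent, pH 7.8. Compound dosing: single point at 8.3 µM. Timing: 10 min plus 3 h, room temperature. Technique: fluorescence polarization of the labelled Tn7 tracer. Read-out: percent inhibition. Replicates: singlicate testing.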
NRP1-CendR mod: modulators of CendR peptide binding to NRP-1, primary screen, biochemical, fluorescence polarization, uHTS; Neuropilin-1 (Homo sapiens), O14786; FAM-RPARPAR peptide binding to NRP-1; inhibition, % at 25 µM; hit rate 0.85% among 360,000; AID 602438, 2012;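 active means inhibition or corrected inhibition above about 18%, plus a signal ratio from 0.5 to 1.5, limit read from the data, passing the limit was not always enough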
Tn6 DDE FP: inhibitors of Tn6 peptide binding to fibrin DD(E), primary screen, biochemical, fluorescence polarization, human fibrin, Tn6 probe | inhibition, % at 8.3 µM | Fibrin DD(E) TRITC-Tn6 fluorescence polarization displacement | hit rate 0.21% among 370,000 | Fibrinogen beta chain (Homo sapiens), P02675;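 active means inhibition above a per-campaign cutoff: mean of compounds within control limits plus 3 SD, cut at about 15% in these data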;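 further: 0% = median of all compound wells on the plate and 100% = blocking peptide control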
aDG glyco conf: alpha-DG glycosylation enhancers, retest, confirmation, single concentration, Pro5-aDG cells; shares compounds with aDG glyco up; IIH6 AlphaLISA; scaled to LARGE-overexpressing B10 cells as 100%; activation, % at 10 µM (by protocol); hit rate 17% among 600;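 active means activation of at least 7% in one or more replicates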;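 further: cells exposed to compound for two days before detection; 0% = DMSO-treated Pro5 cells and 100% = DMSO-treated B10-LARGE cells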
An asterisk follows results filed as active; x = no result given. This is a sample that favours compounds with a hit; in the whole collection about 1.3% have one here.

SMILES	aDG glyco up	Tn7 DDE FP	NRP1-CendR mod	Tn6 DDE FP	aDG glyco conf
O=C(CC1SC(=Nc2ccccc2)N(CCc2ccccn2)C1=O)Nc1ccc(F)cc1 (configuration not stated)	11*	2	-7	3	0
COC(=O)[C@]12C[C@H](CC(=O)NCCC(C)C)C(=O)N(CCC3=CCCCC3)C1=C[C@H](C1CCCC1)O[C@@H]2C	x	-4	x	-5	x
CC(C)(C)C(=O)Nc1ccc(C(=O)NCc2cccnc2)cc1	0	-3	-20	7	x
O=C(Nc1ccnn1C1CCN(Cc2cccc(OCCO)c2)CC1)C1CC1	6.0*	-1	-6	11	-1
Cc1csc2ncnc(NCCc3ccccn3)c12	10*	-4	0	3	2
CCOC(=O)C1=CN(Cc2ccco2)S(=O)(=O)N(C)C1c1ccc(C(F)(F)F)cc1 (configuration not stated)	0	0	2	-6	x
CCCc1cc(=O)oc2cc(C)cc(OCC(=O)NCCCn3ccnc3)c12	0	-3	-1	1	x
NC(=O)C1CCN(C(=O)C2CCC(=O)N(C3CCCCCC3)C2)CC1 (configuration not stated)	0	2	0	2	x
COc1ccc(Cc2nc(-c3ccc(NC(=O)c4cccnc4)cc3)no2)cc1	7.5*	-2	-4	3	6.7*
c1ccc2cc(-c3cc4ccccn4c3)ccc2c1	5.2*	-2	-35	-1	0
COc1ccccc1C(c1c(O)nc(SC)[nH]c1=O)c1c(O)nc(SC)[nH]c1=O	0	3	-1	-3	x
Cc1ccccc1Nc1nc(N)nc(COC(=O)c2ccco2)n1	3.8*	0	-3	2	1
Cc1cc(-c2csc(NC(=O)c3cccc(S(=O)(=O)N(C)C)c3)n2)c(C)n1-c1ccccc1	11*	0	-63	-1	1
CC(NC(=O)c1c(N)[nH]c(C(=O)c2ccc(Cl)cc2)c1-c1ccc(Br)cc1)c1cccc2ccccc12 (configuration not stated)	x	5	x	-2	x
Cc1ccc(S(=O)(=O)c2c(N)n(Cc3ccco3)c3nc4ccccc4nc23)cc1	17*	2	-48	-3	0
Nc1cc2c3ccccc3ccc2c2ccccc12	4.7*	-9	3	-3	0
CCOC(=O)CNC(=O)C(Cc1ccc2c(c1)OCO2)NC(C)=O (configuration not stated)	x	-6	x	0	x
CC(C)c1ccc(NC(=O)C2Cc3c(-c4ccc(Cl)cc4)ccnc3O2)cc1 (configuration not stated)	5.0*	-1	4	-4	6.5*
COc1ccc(C(C)=O)cc1COC(=O)CNC(=O)C1CCCCC1	9.1*	1	5	1	0
CCCCN1CCc2c1nc1ccc(Br)cc1c2N	3.6*	-1	5	0	7.8*
CN1CCN(c2ncnc3c2ncn3[C@H]2CN(Cc3ccc(-c4ccccc4)cc3)C[C@@H](CO)O2)CC1	9.6*	-7	-15	-4	9.8*
O=S1(=O)CC2c3ccccc3CCN2CN1Cc1ccc(F)cc1 (configuration not stated)	x	4	x	6	x
CC(=O)Nc1nc(C)c(Oc2ccccc2)c(=O)[nH]1	0	-5	12	-1	x
Cc1ccc(S(=O)(=O)NCCC(=O)NCc2ccccn2)cc1	0	-5	3	5	x
CCOC(=O)C1CCCN(S(=O)(=O)c2ccc(S(=O)(=O)N3CCCC3)cc2)C1 (configuration not stated)	4.5*	-9	-3	3	0
CCC(C(=O)Nc1c(C)cccc1C)n1c(-c2ccc(=O)[nH]c2)nc2ccccc21 (configuration not stated)	0	2	-3	4	x
COc1ccccc1NC(=O)Nc1nc(C(N)Cc2ccccc2)cs1 (configuration not stated)	7.4*	5	-5	-4	6.9*
COc1ccc(CCN2C(=O)CSC2=Nc2ccc(C(C)C)cc2)cc1OC	2.9*	7	6	-2	0

High-throughput results: PubChem BioAssay, several laboratories
